An excerpt weighted towards active compounds, which were near 2.2% of everything screened.
LMPTP block: LMPTP phosphatase inhibitors, primary screen, biochemical, fluorescence intensity, uHTS; Low molecular weight phosphotyrosine protein phosphatase (Homo sapiens), P24666; recombinant LMPTP-A, OMFP fluorogenic substrate; inhibition, % at 20 µM; 360,000 compounds, 0.22% hits; AID 651560, 2012;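 active = compounds that cut the enzyme signal by at least half of the control window in the single-dose screen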;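 note: plate controls were DMSO wells with enzyme plus substrate for no effect and substrate without enzyme for full effect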
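Test system: LMPTP-A phosphatase enzyme; input: 0.625 nM LMPTP-A final; reagent: OMFP substrate, 400 µM final; compound dosing: 20 µM single dose, 3% DMSO; incubation: 50 min dark incubation at room temperature; measured by: endpoint fluorescence intensity from OMFP dephosphorylation; measure: % inhibition relative to no-enzyme and uninhibited control wells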
SUMO1 PPI mod: modulators of SUMO1 protein-protein interactions, primary screen, biochemical, uHTS; AID 602429, 2012; inhibition, % at 20 µM; SUMO1 binding to a labelled peptide, TR-FRET, 1 h; 360,000 compounds, 0.33% hits; Small ubiquitin-related modifier 1 (Homo sapiens), P63165; in the data active = inhibition above about 37%
Scp1 inh: Scp-1 phosphatase inhibitors, primary screen, biochemical, colorimetric, uHTS | AID 493091, 2011 | Carboxy-terminal domain RNA polymerase II polypeptide A small phosphatase 1 (Homo … | Recombinant Scp1, phosphopeptide, malachite green phosphate absorbance | 340,000 compounds, 0.88% hits | inhibition, % at 20 µM;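 active = inhibition above about 50% at 20 µM, limit read from the data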;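 note: plate controls were DMSO wells with enzyme for no effect and wells lacking enzyme for full effect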
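Assay system: SCP-1 catalytic fragment, aa 76-261 | Buffer or medium: Tris acetate buffer pH 5.5 with MgCl2 and Tween-20 | Compound: One concentration, 20 µM, with 1.0% DMSO | Also added: Phospho 17-mer peptide substrate | Signal: Absorbance at 630 nm | Incubation: 45 min enzyme reaction at room temperature | Measure: % inhibition of SCP-1 phosphate liberation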
GRK2 aptamer HTS: compounds blocking aptamer binding on GRK2 – biochemical, human GRK2, bead flow cytometry, HTS, primary screen | Beta-adrenergic receptor kinase 1 (Homo sapiens), P25098 | FAM-aptamer displacement from GRK2 | inhibition of aptamer binding, % at 10 µM | 330,000 compounds, 0.59% hits | AID 488847, 2010;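 active = inhibition of aptamer binding above 40%, roughly 3 SD of noise, on plates passing a quality check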;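 note: median bead fluorescence of bound FAM aptamer so fluorescent compounds give negative values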
STEP inh: STEP phosphatase inhibitors, primary screen, biochemical, fluorescence intensity, uHTS. recombinant STEP, OMFP fluorogenic substrate. inhibition, % at 20 µM. 360,000 compounds, 0.25% hits;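 active = inhibition at 20 µM, scaled per plate between control wells, above about 37%, limit read from the data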;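 note: 0% = DMSO with enzyme and substrate and 100% = substrate only without enzyme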
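Measure: Control-normalized % inhibition with plate pattern correction | Test system: STEP phosphatase, cell-free reaction | Medium: pH 6.0 Bis-Tris with DTT and Tween 20 | Technique: Fluorescence, 480/540 nm | Times: Reaction 20 min, ambient temperature | Doses: Single compound dose of 20 µM, 1% DMSO final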
DNMT1 inh: human DNMT1 methyltransferase inhibitors, primary screen, biochemical, molecular beacon, fluorescence, HinP1I cleavage, uHTS. AID 588458, 2011. 360,000 compounds, 0.83% hits. inhibition (reported as % activation of signal), % at 10 µM; in the data active = inhibition above about 50%
The depositor's hits bear a star; i = inactive; . = no result shown.

SMILES | LMPTP block | SUMO1 PPI mod | Scp1 inh | GRK2 aptamer HTS | STEP inh | DNMT1 inh
CC1(C(=O)NCc2ccccc2Br)CCN1Cc1ccc(-c2ccccn2)cc1 (stereo unspecified) | -2.8 | 6.5 | . | . | 0.0 | 0.8
CC(C)(C)c1ccc(/C=C2\CCn3c2nc2cc(C(=O)O)ccc2c3=O)cc1 | -1.5 | -16.7 | 8.3 | 0.0 | 5.6 | 24.3
C#CCOCCOCCOCCNc1nc(N2CCN(C(=O)CCCCCCCCCCNC(=O)Cn3cc(C[C@@H](C)O)nn3)CC2)nc(N2CCN(C(=O)CCCCCCCCCCNC(=O)[C@H](CCCCN)n3cc(CCCC(=O)O)nn3)CC2)n1 | -8.2 | -1.2 | 16.9 | 0.0 | 4.8 | -52.2
CCN(CC)CCOC(=O)c1ccc(N/C=C(/C#N)c2nc(-c3ccc4c(c3)OCO4)cs2)cc1 | 21.7 | 64.7* | 8.2 | 8.0 | 85.6* | -66.6
CCN1C(=O)/C(=C/C=C2/SCCN2C)SC1=S | 8.4 | -217.2 | -6.7 | 0.0 | -4.4 | 35.6
COCCOC(=O)N1CCCCC1c1cc(C(=O)NCc2ccc(Cl)c(Cl)c2)no1 (stereo unspecified) | 0.2 | 0.5 | . | . | -2.5 | -2.0
Cc1cc(-c2ccccc2)nc(Nc2nc3c(C)cccc3c(=O)[nH]2)n1 | 7.2 | 52.6* | -8.4 | . | -0.2 | 47.7
CC1(C(=O)Nc2ccc3c(c2)OCCO3)CSCC(=O)N1CC(F)(F)F (stereo unspecified) | -1.0 | 4.4 | . | . | . | .
Cc1ccc(-c2cc3c(N=O)c4ccccc4c-3n[nH]2)cc1 | 20.7 | -4.4 | 16.1 | 0.0 | 17.6 | 74.6*
O=[n+]1c2c(n([O-])c3cc(F)ccc31)CCCC2 | -0.6 | -17.6 | 0.5 | 0.0 | 2.0 | -4.4
CCOc1ccc2nc3cc(N=Nc4ccc(N)nc4N)ccc3c(N)c2c1 | 72.2* | 115.8* | -0.3 | . | 66.2* | -134.7
O=[N+]([O-])c1ccc(Sc2nc3ccccc3o2)c([N+](=O)[O-])c1 | 1.6 | -17.3 | -5.6 | 4.0 | 4.8 | 52.5*
O=C(c1ccc(Cl)c(S(=O)(=O)N2CCOCC2)c1)N(Cc1nnc(-c2ccccc2Cl)o1)C1CC1 | -9.6 | -36.1 | -6.8 | 0.0 | 0.7 | -4.2
COc1ccc(S(=O)(=O)N(C)C[C@@H]2OCc3cnnn3CCCC(=O)N([C@@H](C)CO)C[C@@H]2C)cc1 | -1.2 | -1.7 | . | . | -2.5 | 5.3
Cc1ccc(NC(=O)C2CCN(C(=O)c3cccs3)CC2)c(C)c1 | -2.6 | 2.9 | 98.7* | 3.0 | -1.8 | 2.0
O=C(Nc1cccc(F)c1)c1c(O)c2cccc3c2n(c1=O)CCC3 | . | . | . | 78.0* | . | .
COc1ccc2c(c1)[nH]c(=O)c1sc3ccccc3c12 | 1.7 | -6.3 | 3.0 | 3.0 | -0.5 | 43.1
Cc1ccc(CNC(=O)Cn2nnc(C(=O)Nc3cccc(C)c3C)c2N)cc1 | 1.5 | -0.2 | -8.2 | 0.0 | -3.7 | 5.2
O=C(COc1ccc([N+](=O)[O-])cc1)Nc1ccc(NC(=O)c2ccccc2)cc1 | 2.5 | 0.7 | -2.4 | 1.0 | -1.9 | 7.2
O=C(Cc1nnc(NC(=O)c2ccccc2)s1)N/N=C\c1ccc(O)c(O)c1 | 2.9 | 1.0 | 31.4 | 0.0 | 2.0 | 59.2*
CCN1/C(=C/C=C/c2oc3ccc(-c4ccccc4)cc3[n+]2CC)Oc2ccc(-c3ccccc3)cc21 | 13.7 | 57.0* | 18.2 | 0.0 | i | 148.6*
CCCCn1c(NC(=O)c2ccccc2Cl)c(C#N)c2nc3ccccc3nc21 | 16.9 | 52.8* | -3.6 | 2.0 | -0.4 | 75.7*
CC(C)(C)c1cc(C(=O)N/N=C/c2ccccc2O)n(-c2ccccc2)n1 | 2.6 | 1.6 | -8.0 | 99.0* | 0.5 | -5.8
C#CCOCCOCCOCCNc1nc(N2CCN(C(=O)CCCCCCCCCCNC(=O)Cn3cc(C[C@@H](C)O)nn3)CC2)nc(N2CCN(C(=O)CCCCCCCCCCNC(=O)[C@H](CCCN=C(N)N)n3cc(C[C@@H](C)CC)nn3)CC2)n1 | 13.4 | 105.5* | 25.0 | 0.0 | 5.3 | -108.0
